Reference: ChEMBL document CHEMBL4270544, “Design, synthesis and biological evaluation of a novel tubulin inhibitor 7a3 targeting the colchicine binding site” (Eur J Med Chem, 2018)
pIC50: −log10 of the molar value. The source made the active and inactive calls. The calls are words filed in the database; no cut-off is given here.

Assays:
[1] = tested on: SK-OV-3; test: Antiproliferative activity against human SKOV3 cells after 72 hrs by CCK8 assay; format: functional, cell-based; details: SK-OV-3, 72 h
Procedure, shortened: (§1)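 CCK-8 proliferation assay with CA-4 as positive control. IC50 is the concentration giving 50% inhibition of proliferation. Mean ± SEM from three independent experiments.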

[2] = tested on: MDA-MB-231; test: Antiproliferative activity against human MDA-MB-231 cells after 72 hrs by CCK8 assay; format: functional, cell-based; details: MDA-MB-231, 72 h; procedure, shortened: as §1
[3] = tested on: HeLa; test: Antiproliferative activity against human HeLa cells after 72 hrs by CCK8 assay; format: functional, cell-based; procedure, shortened: as §1
[4] = tested on: A549; test: Antiproliferative activity against human A549 cells after 72 hrs by CCK8 assay; format: functional, cell-based; details: A549, 72 h; procedure, shortened: as §1
[5] = tested on: CT26; test: Antiproliferative activity against mouse CT26 cells after 72 hrs by CCK8 assay; format: functional, cell-based; details: CT26, 72 h; procedure, shortened: as §1
[6] = tested on: MCF7; test: Antiproliferative activity against human MCF7 cells after 72 hrs by CCK8 assay; format: functional, cell-based; details: MCF7, 72 h; procedure, shortened: as §1
[7] = tested on: SK-OV-3; test: Antimigratory activity against human SKOV3 cells assessed as wound closure at 80 nM after 24 hrs by microscopy based scratch wound assay (reference value: 79.5 +/- 2.8%); format: functional
[8] = tested on: SK-OV-3; test: Antimigratory activity against human SKOV3 cells assessed as wound closure at 160 nM after 24 hrs by microscopy based scratch wound assay (reference value: 79.5 +/- 2.8%); format: functional
[9] = tested on: SK-OV-3; test: Antimigratory activity against human SKOV3 cells assessed as number of migrated cells at 50 nM after 24 hrs by crystal violet staining based transwell migration assay (reference value: 49.3 to 50.7); format: functional
[10] = tested on: SK-OV-3; test: Antimigratory activity against human SKOV3 cells assessed as number of migrated cells at 25 nM after 24 hrs by crystal violet staining based transwell migration assay (reference value: 49.3 to 50.7); format: functional
[11] = tested on: SK-OV-3; test: Antimigratory activity against human SKOV3 cells assessed as number of migrated cells at 100 nM after 24 hrs by crystal violet staining based transwell migration assay (reference value: 49.3 to 50.7); format: functional
[12] = species on record: Bos taurus; test: Inhibition of bovine MAP-rich tubulin polymerization at 10 uM measured every 1 min for 30 mins relative to control
Procedure, shortened: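 Purified tubulin polymerization followed at 37 °C by absorbance at 340 nm, read every 1 min for 30 min. Test concentrations 2.5, 10 and 40 µM. CA-4 at 10 µM served as positive control and DMSO (1%, v/v) as vehicle. Polymerization is expressed relative to the vehicle group.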

pIC50 [1]	pIC50 [2]	SMILES	also measured
7.18	7.24	COc1ccc(-c2cnn(C)c2-c2cc(OC)c(OC)c(OC)c2)cc1F	pIC50 [3]: 6.95; pIC50 [4]: 6.73; pIC50 [5]: 6.82; pIC50 [6]: 6.95
7.28	7.39	COc1cc(-c2c(-c3ccc(SC)cc3)cnn2C)cc(OC)c1OC	–
5.13	4.64	COc1cc(-c2nn(-c3ccc(F)cc3)c(N)c2-c2ccc(SC)cc2)cc(OC)c1OC	–
4.77	4.53	COc1ccc(-c2c(-c3cc(OC)c(OC)c(OC)c3)nn(C(C)(C)C)c2N)cc1F	–
4.54	4.47	COc1ccc(-c2c(-c3cc(OC)c(OC)c(OC)c3)nn(-c3ccc(F)cc3)c2N)cc1	–
4.79	4.51	COc1ccc(-c2c(-c3cc(OC)c(OC)c(OC)c3)nn(C)c2N)cc1	–
6.81	6.51	COc1cc(-c2nn(C)cc2-c2ccc(SC)cc2)cc(OC)c1OC	–
4.48	4.61	COc1ccc(-c2c(-c3cc(OC)c(OC)c(OC)c3)nn(-c3ccc(F)cc3)c2N)cc1F	–
6.36	6.13	COc1cc(-c2nn(C)c(N)c2-c2ccc(SC)cc2)cc(OC)c1OC	–

Continued, compound first:

SMILES	pIC50 [1]	pIC50 [2]	also measured
COc1ccc(-c2cn(C)nc2-c2cc(OC)c(OC)c(OC)c2)cc1	7.05	6.78	–
CCOc1ccc(-c2c(-c3cc(OC)c(OC)c(OC)c3)nn(-c3ccc(OC)cc3)c2N)cc1	5.92	5.70	–
COc1ccc(-n2nc(-c3cc(OC)c(OC)c(OC)c3)c(-c3ccc(OC)c(F)c3)c2N)cc1	4.83	4.74	–
COc1ccc(-c2c(-c3cc(OC)c(OC)c(OC)c3)nn(-c3ccc(OC)cc3)c2N)cc1	4.72	4.80	–
CCOc1ccc(-c2c(-c3cc(OC)c(OC)c(OC)c3)nn(-c3ccc(F)cc3)c2N)cc1	5.55	5.78	–
CCOc1ccc(-c2cnn(C)c2-c2cc(OC)c(OC)c(OC)c2)cc1	7.37	7.14	pIC50 [3]: 7.03; pIC50 [4]: 7.00; pIC50 [5]: 6.78; pIC50 [6]: 7.40
COc1ccc(-n2nc(-c3cc(OC)c(OC)c(OC)c3)c(-c3ccc(SC)cc3)c2N)cc1	4.85	5.15	–
COc1ccc(-c2cnn(C)c2-c2cc(OC)c(OC)c(OC)c2)cc1	7.16	7.13	–
CCOc1ccc(-c2c(-c3cc(OC)c(OC)c(OC)c3)nn(C(C)(C)C)c2N)cc1	5.95	5.59	–
COc1ccc(-c2cn(C)nc2-c2cc(OC)c(OC)c(OC)c2)cc1F	7.26	7.39	pIC50 [3]: 7.54; pIC50 [4]: 6.85; pIC50 [5]: 7.23; pIC50 [6]: 7.43
CCOc1ccc(-c2c(-c3cc(OC)c(OC)c(OC)c3)nn(C)c2N)cc1	6.47	6.31	–
COc1ccc(-c2c(-c3cc(OC)c(OC)c(OC)c3)nn(C)c2N)cc1F	4.50	4.44	–
COc1ccc(/C=C\c2cc(OC)c(OC)c(OC)c2)cc1O [COMBRETASTATIN A4]	8.23	8.35	pIC50 [3]: 7.85; pIC50 [4]: 7.03; pIC50 [5]: 7.35; pIC50 [6]: 7.41; Activity [7]: 41.9%; Activity [8]: 29.2%; Activity [9]: 20.7; Activity [10]: 26.3; Activity [11]: 18.3; inhibition [12]: Active
COc1ccc(-c2c(-c3cc(OC)c(OC)c(OC)c3)nn(C(C)(C)C)c2N)cc1	4.39	4.50	–
COc1cc(-c2nn(C(C)(C)C)c(N)c2-c2ccc(SC)cc2)cc(OC)c1OC	4.62	4.68	–
